# Screening results as filed in PubChem.
# TAAR1 agonist: human TAAR1 agonism; activation, % at 3 µM; AID 624467; 360,000 tested, 0.99% active; CHO RD-HGA16 TAAR1, Fluo-8 calcium fluorescence; vehicle wells 0%, saturating PEA agonist 100%;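 active = activation above the mean activation of all test compounds in the run plus 3 SD, cut at about 38% in these data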
# Target sequence (Q96RJ0 whole entry, looked up): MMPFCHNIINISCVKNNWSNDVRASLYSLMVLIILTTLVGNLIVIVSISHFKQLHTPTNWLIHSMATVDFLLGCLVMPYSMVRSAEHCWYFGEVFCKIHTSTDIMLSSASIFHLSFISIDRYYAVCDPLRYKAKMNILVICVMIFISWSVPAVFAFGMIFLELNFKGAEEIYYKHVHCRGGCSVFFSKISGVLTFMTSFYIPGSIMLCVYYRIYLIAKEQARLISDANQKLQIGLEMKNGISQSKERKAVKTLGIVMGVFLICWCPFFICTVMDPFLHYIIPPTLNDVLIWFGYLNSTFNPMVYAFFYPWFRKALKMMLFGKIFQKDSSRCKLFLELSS
#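 test system = CHO RD-HGA16 cells carrying human TAAR1 plus Gα16 | schedule = 17-24 h seeding, 75 min 37 °C dye, 30 min RT | compound dosing = 3 µM single concentration | control set = DMSO and PEA EC100 | replicates = n 1 | signal = Fluo-8 fluorescence, 5 s baseline then 140 s kinetic read | measure = percent activation vs PEA EC100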
# TAAR1 antagonist: human TAAR1 antagonism | CHO RD-HGA16 TAAR1, Fluo-8 calcium fluorescence, antagonist | inhibition, % at 3 µM | 360,000 tested, 1.5% active | Q96RJ0;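 active = inhibition above a per-plate cutoff, the mean inhibition of test compounds on that plate plus 3 SD, cut at about 49% in these data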;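 note: 0% = DMSO plus EC80 beta-PEA response and 100% = DMSO alone without agonist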
#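 Assay system: RD-HGA16 CHO cells with stable hTAAR1 and Gα16 / Reagent: EC80 β-phenethylamine stimulus / Doses: 3 µM, single point / Timing: dye loading 75 min at 37 °C, then 30 min room temperature / Measured by: Fluo-8 intracellular calcium dye fluorescence, real-time kinetic reads / Controls: vehicle wells and EC80 agonist wells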
# CRFBP-R2 block: CRF-BP/CRF-R2 complex antagonism. HEK293 CRF-R2/CRF-BP, CRF-induced calcium fluorescence. 350,000 tested, 0.59% active. inhibition, % at 11.8 µM;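 active = inhibition of the ligand-induced calcium signal above about 50% at the single tested concentration, limit read from the data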
# ANO1 activ: activators or potentiators of mouse TMEM16A chloride channel; HEK293 TMEM16A/YFP-H148Q/I152L, iodide quench fluorescence; hits give low values; 340,000 tested, 0.3% active; AID 623877; B-score at 10 µM; Q8BHY3;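 active = fluorescence-ratio B-score plate-corrected deviation score at least 3 library SD below zero, with starting fluorescence score within 5 deviations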;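 note: channel opened by trigger with iodide after compound preincubation; score built on the fluorescence ratio of max minus min over baseline; more negative score means more quench and so TMEM16A activation or potentiation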
# TMEM16A inh: blocks the mouse calcium-activated chloride channel TMEM16A. Q8BHY3. HEK293 TMEM16A/YFP iodide influx fluorescence, ionomycin. normalized B-score (activity score, 25-100; higher = stronger inhibition) at 10 µM. 310,000 tested, 1.2% active. AID 588511;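 active = ratio plate-corrected score three or more library SD toward inhibition, starting fluorescence score within five deviations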;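 note: score derived from kinetic fluorescence span divided by baseline fluorescence per well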
# CRFR2-BP ag: CRF-BP/CRF-R2 complex agonism | HEK293 CRF-R2/CRF-BP, calcium dye fluorescence (FLIPR); percent of saturating CRF peptide response | activation, % at 13.2 µM | 350,000 tested, 0.46% active | AID 588473;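 active = activation of at least 50%, plus an integration ratio under a set limit after plate pattern correction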;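 note: plate controls were neutral control wells without compound for no effect and CRF at EC100 for full effect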
# Active calls of the source: *; i = inactive; nt = no result given; ! = repeats disagree. Only some compounds are listed: those with a hit (about 3.9% of all), similar ones and a draw of the others.
SMILES,TAAR1 agonist,TAAR1 antagonist,CRFBP-R2 block,ANO1 activ,TMEM16A inh,CRFR2-BP ag
Cc1ccsc1C(=O)N1CCC1(C)C(=O)NS(=O)(=O)c1ccc(Br)cc1 (configuration not stated),4,-9,nt,nt,nt,nt
COC(=O)[C@H](C)N(Cc1ccc(Cl)c(Cl)c1)S(=O)(=O)CCN1CCCC1,3,-5,-9,nt,nt,2
S=C(Nc1ccccc1)N1CCc2ccccc21,8,-12,3,i,i,-1
COc1ccc2nc(C(F)(F)Cl)c(C#N)c(N)c2c1,9,-4,-24,i,i,0
NC(=S)N/N=C\c1ccccc1OCc1ccccc1,14,7,37,i,i,-3
Cc1ccc(S(=O)(=O)N(CC(=O)Nc2ccccc2C(=O)O)c2ccc(Cl)cc2)cc1,1,21,51*,i,i,0
CC(=O)N1CCN(C(=O)CSc2nnc(C)n2-c2ccccc2)CC1,1,-25,-20,i,i,3
Nc1c(Cl)ncnc1NCC(O)CO (configuration not stated),5,-16,-3,i,i,1
CC(C)[C@H](NC(=O)OC(C)(C)C)C(=O)N/N=C/c1ccc2nccnc2c1,1,-15,92*,i,i,3
COc1cc(CN2C(=O)C(CCc3ccccc3)ON=C2c2cnccn2)cc(OC)c1 (configuration not stated),2,50*,nt,nt,nt,nt
O=C(Cn1ncc2c3ccccc3n(Cc3ccccc3F)c2c1=O)NCCCN1CCCC1=O,4,-7,-26,-5.2*,i,0
CC(=O)N1CCN(C(=O)c2cccc(S(=O)(=O)NCc3ccccc3)c2)CC1,0,-12,0,i,i,0
COc1ccc2nc(N3CCC(O)CC3)c(C#N)cc2c1,13,9,7,i,i,52*
NC(=O)NC(=O)CN1c2cccc3cccc(c23)S1(=O)=O,5,3,-12,-6.9*,i,0
Cn1c2ccccc2c2cc(/C=N/NC(=O)c3ccc(O)cc3O)ccc21,nt,nt,-9,i,i,-1
CN(C)CCCN(C(=O)c1ccc(C(=O)c2ccccc2)cc1)c1nc2ccc(F)cc2s1,34,11,-40,i,i,-1
O=C(Nc1cccc(C(F)(F)F)c1)C(SCCO)c1ccccc1 (configuration not stated),6,7,-42,i,i,0
CCCC1=C(C(=O)OCC)C(c2cccnc2)n2nc(C)nc2N1 (configuration not stated),0,-14,114*,i,i,0
Cc1csc(=O)n1CC(=O)OCC(=O)Nc1ccc(F)c(F)c1F,2,-11,0,nt,nt,-1
COc1ccc(N(C)S(=O)(=O)c2cccc(C(=O)NC3CCCC3)c2)cc1,3,-31,2,i,i,-1
Fc1ccccc1NC(=S)NCCc1ccccc1,56*,6,26,i,i,-2
O=c1c([N+](=O)[O-])c(NC2CCCCC2)c2ccccc2n1-c1ccccc1,-1,13,57*,i,i,-4
Cc1ccc(S(=O)(=O)NC(=O)c2ccc(-c3ccc(C)c4ccccc34)o2)cc1,0,-3,-4,i,25*,-3
O=C(CNc1cccc(F)c1)Nc1cccc(S(=O)(=O)N2CCCCC2)c1,2,-16,-8,i,nt,2
COC(=O)c1cccc(Cn2c(Cl)c(/C=N/Nc3ccccc3C)sc2=O)c1,3,-11,8,i,i,1
SMILES,TAAR1 agonist,TAAR1 antagonist,CRFBP-R2 block,ANO1 activ,TMEM16A inh,CRFR2-BP ag
CN(C)S(=O)(=O)c1cccc(COC(=O)Cc2c(F)cccc2Cl)c1,2,20,30,i,i,0
CC(C)(C)c1nc(CN2CCCCC2)cc(CN2CCCCC2)c1O,12,-4,81*,i,i,0
CCN(CCNC(=O)C1CCN(Cc2nc(-c3ccc(Cl)cc3)oc2C)CC1)c1ccccc1,13,6,-89,i,100*,48
CC(C)c1ccc(N(C(=O)c2snc(C(N)=O)c2N)C(C(=O)NCC2CCCO2)c2ccc(N(C)C)cc2)cc1 (configuration not stated),24,55*,-12,i,nt,0
CC(=O)c1ccc(OCC(O)COc2ccc(C(C)=O)cc2)cc1,-1,21,17,i,i,-2
COc1cccc(C(=O)NNC2=C(C(=O)C(F)(F)F)CCC2)c1,2,-22,8,i,i,0
O=C(COc1ccc2ccccc2c1)N1CCN(C(=O)c2ccc([N+](=O)[O-])cc2)CC1,2,9,72*,i,i,-5
CCOC(=O)c1sc(Nc2nc3c(OC)cccc3s2)nc1C,3,27,nt,i,100*,nt
COc1cccc(/C=N/NC(=O)Cn2nc(C)c([N+](=O)[O-])c2C)c1O,1,-17,-33,i,i,-1
Cc1ccc(C)c(S(=O)(=O)N2CCN(C(=O)C3CCN(c4ncnc5sc(C)c(C)c45)CC3)CC2)c1,5,59*,-4,i,i,1
O=C(N/N=C/c1ccc2c(c1)OCO2)c1ccc(COc2cccc3cccnc23)cc1,15,49*,-4,i,i,-1
CC(OC(=O)c1cc(-c2cccnc2)nc2ccccc12)C(=O)Nc1ccc2ccccc2c1 (configuration not stated),9,51*,-1,i,i,1
COc1ccc(-c2cc(C(=O)Nc3cc(OC)cc(C(=O)Nc4cccc(C(F)(F)F)c4)c3)[nH]n2)cc1,10,55*,3,i,i,-1
OCCCNc1ncnc2c1ncn2[C@H]1CN(Cc2ccc(-c3ccccc3)cc2)C[C@@H](CO)O1,8,5,nt,nt,nt,nt
CC(C(=O)NCc1ccccn1)c1ccc([N+](=O)[O-])cc1 (configuration not stated),0,1,5,i,i,-1
COC(=O)c1c(C)cccc1C1CN=NC12Cc1ccccc1C2=O (configuration not stated),0,22,-3,-7.4*,nt,-3
CC(=O)c1cc(C#N)c(Oc2ccc(Cl)cc2Cl)nc1C,6,5,55*,i,i,-6
N#Cc1nc(-c2cccc(Cl)c2)oc1N1CCC(C(N)=O)CC1,2,-12,-5,i,i,-2
